Data on 14 molecules can be found in PubChem BioAssay.

Activity calls are given as the source filed them.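 The calls were made as follows, unless noted: active = viability at or below 10% of carrier control in both of two separate runs; inconclusive = viability at or below 10% in only one of the two runs; inactive = the rest.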

Assay [1] can be described thus: reducers of endogenous Her2 protein level, primary screen, SKBR3 breast tumor cells, AlphaScreen, ATP viability (AID 461;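 active = Her2 level under about 52% in both replicate screens, with viability over 70% of control, limit read from the data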;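 as to Her2 level: lower value means less Her2 protein in the cells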;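 as to viability: percent of carrier control wells set as 100% viability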). The settings on record: 18-24 h, measured here: SKBR3 viability, ATP luminescence, at 10 µM. Background: In Alpha technology, singlet oxygen from a donor bead excites a nearby acceptor bead.
Assay [2] addresses Receptor tyrosine-protein kinase erbB-2 (Homo sapiens) (UniProt P04626). Described as above. The settings on record: 18-24 h, at 10 µM, stronger effect = lower value.
The nature of assay [3]: SK-BR-3 cell growth inhibitors, pilot screen, 24 h, human (AID 572).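 Also: compound exposure lasted between 18 and 24 h rather than exactly 24 h; 100% = carrier-treated control wells.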 To be noted: SK-BR-3 viability, CellTiter-Glo luminescence, at 10 µM, stronger effect = lower value. A general note: ATP-based viability assays read luminescence as a measure of living cells.
Assay [4] can be described thus: HUVEC growth inhibition – cell-based, human, primary screen (AID 575;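 active = viability at or below 30% in both replicate assays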;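 also: 100% = median of untreated cell wells with 0.1% DMSO on each plate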). The settings on record: HUVEC proliferation, CellTiter-Glo luminescence, 72 h; at 10 µM; stronger effect = lower value. The procedure, abridged:
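Material: primary human umbilical vein endothelial cells / Schedule: 72 h exposure, 37 °C, 5% CO2, 30 min RT equilibration / Signal: ATP-based CellTiter-Glo luminescent read / Read-out basis: percent of median DMSO-control luminescence / Control set: 32 DMSO-only cell-control wells (high), 32 MePR drug-control wells (low) per plate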

Assay [5] in a line: growth inhibitors of H69AR lung tumor, primary screen, human, duplicate replicates (AID 580;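 active = viability at or under a set limit in both replicates, limit being median viability minus 3 SD, cut at about 48% in these data, passing the limit was not always enough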;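 also: 100% = mean luminescence of untreated wells and 0% = no signal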). To be noted: H69AR lung tumor cells viability, ATP luminescence, 72 h; at 10 µM; stronger effect = lower value.
Assay [6] can be described thus: reversal of MRP1-mediated doxorubicin resistance, pilot screen, H69AR cells, doxorubicin co-treatment (AID 601;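 active = viability loss from added drug above about 55%, and viability with drug at most 40%, in both replicates, limit read from the data, passing the limit was not always enough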). The settings on record: CellTiter-Glo, 72 h, at 10 µM; for differential viability (reversal): stronger effect = higher value.
Assay [7] in a line: 384-well plate pilot, post-Golgi transport modulator project, inhibition of yeast transport mutant growth (AID 636; in the data active = inhibition above about 31%). To be noted: absorbance 615 nm, about 18 h, stronger effect = higher value.
Assay [8] in a line: growth suppression of yeast trafficking mutant, preliminary HTS, modulators of trafficking downstream of Golgi apparatus project, 1536-format plate, OD 615 nm (AID 637; in the data active = inhibition above about 30%). To be noted: yeast transport mutant growth, absorbance 615 nm, 18 h; stronger effect = higher value.
[9] abbreviates: H69AR cells + 2 uM doxorubicin, measured here: viability with 2 uM doxorubicin, stronger effect = lower value.
The mark [10] stands for this setting: H69AR cells, compound alone cytotoxicity.

Chain of Receptor tyrosine-protein kinase erbB-2 (Homo sapiens) (P04626 whole entry, looked up): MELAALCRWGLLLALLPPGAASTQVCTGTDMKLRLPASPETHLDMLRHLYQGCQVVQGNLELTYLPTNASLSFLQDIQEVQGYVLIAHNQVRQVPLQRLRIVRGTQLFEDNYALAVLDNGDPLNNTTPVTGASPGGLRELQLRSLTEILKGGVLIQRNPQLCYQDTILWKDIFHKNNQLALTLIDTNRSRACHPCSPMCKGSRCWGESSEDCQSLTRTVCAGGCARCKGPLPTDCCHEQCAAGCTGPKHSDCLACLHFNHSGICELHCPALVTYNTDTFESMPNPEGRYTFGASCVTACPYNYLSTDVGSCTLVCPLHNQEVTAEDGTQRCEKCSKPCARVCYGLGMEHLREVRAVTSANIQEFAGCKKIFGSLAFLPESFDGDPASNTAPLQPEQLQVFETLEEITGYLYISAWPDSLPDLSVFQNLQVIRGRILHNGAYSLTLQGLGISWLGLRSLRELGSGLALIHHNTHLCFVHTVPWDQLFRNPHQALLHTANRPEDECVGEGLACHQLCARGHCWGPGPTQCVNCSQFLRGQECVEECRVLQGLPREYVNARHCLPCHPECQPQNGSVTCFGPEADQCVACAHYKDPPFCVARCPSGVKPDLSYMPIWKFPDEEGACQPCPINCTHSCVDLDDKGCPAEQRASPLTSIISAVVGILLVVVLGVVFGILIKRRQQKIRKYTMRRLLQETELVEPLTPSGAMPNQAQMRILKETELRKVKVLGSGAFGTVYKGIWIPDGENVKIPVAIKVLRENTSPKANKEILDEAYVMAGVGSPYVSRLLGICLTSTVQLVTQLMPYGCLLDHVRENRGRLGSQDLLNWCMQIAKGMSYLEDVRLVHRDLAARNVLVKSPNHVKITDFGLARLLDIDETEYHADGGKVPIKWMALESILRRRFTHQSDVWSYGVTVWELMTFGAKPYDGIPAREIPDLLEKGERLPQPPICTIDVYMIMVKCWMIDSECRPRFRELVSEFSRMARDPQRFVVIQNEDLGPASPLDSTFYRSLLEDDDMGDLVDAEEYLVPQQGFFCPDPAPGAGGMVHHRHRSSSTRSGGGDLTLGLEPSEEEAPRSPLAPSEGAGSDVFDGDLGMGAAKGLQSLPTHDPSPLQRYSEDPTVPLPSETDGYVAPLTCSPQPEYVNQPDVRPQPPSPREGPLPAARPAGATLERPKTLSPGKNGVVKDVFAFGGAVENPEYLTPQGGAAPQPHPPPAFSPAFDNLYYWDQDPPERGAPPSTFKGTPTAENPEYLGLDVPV

For `CC1=CCC(C(C)(C)NC(=O)c2ccccc2)C/C1=N\O` (stereo not given), the viability was 104% in assay [1]; 104% (inactive) in assay [3]; 112% (inactive) in assay [4]; 106% (inactive) in assay [5]; 88.6% in assay [6] (setting [9]); 106% in assay [6] (setting [10]). The Her2 level in assay [2] was 98.5% (inactive). In assay [6] (H69AR cells + 2 uM doxorubicin), the differential viability (reversal) was 17.3% (inactive). Also, the inhibition in assay [7] was -0.81% (inactive); in assay [8], 4.44% (inactive).
`CCC(=O)Nc1ccc2nc(SCC(=O)N3CCCC3)sc2c1`: the viability in assay [1] is 97.5%; in assay [3], 97.5% (inactive); in assay [4], 114% (inactive); in assay [5], 94.1% (inactive); in assay [6] (setting [9]), 88.5%; in assay [6] (setting [10]) it was 94.1%. Moreover, the Her2 level in assay [2] was 100% (inactive). Further, in assay [6] (H69AR cells + 2 uM doxorubicin), the differential viability (reversal) is 5.62% (inactive). In addition, the inhibition in assay [7] is 2.67% (inactive); in assay [8], 38.4% (active).
In the case of `COc1cc2[nH]c(=O)c(C(=O)NCCCN3CCCCC3)c(O)c2cc1OC`, the viability in assay [1] was 99.5%; in assay [3] it was 99.5% (inactive); in assay [4], 99.5% (inactive); in assay [5], 98.7% (inactive); in assay [6] (setting [9]) it was 91.1%; in assay [6] (setting [10]), 98.7%. In addition, the Her2 level in assay [2] was 99% (inactive). Also, the differential viability (reversal) in assay [6] (H69AR cells + 2 uM doxorubicin) was 7.58% (inactive). Moreover, the inhibition in assay [7] is -6.35% (inactive); in assay [8], 1.11% (inactive).
As to `CCCCN(C)C(=O)CS(=O)(=O)Cc1nc(-c2cccc(OC)c2)oc1C`, the viability in assay [1] is 94%; in assay [3], 94% (inactive); in assay [4], 94.8% (inactive); in assay [5] it was 99.9% (inactive); in assay [6] (setting [9]), 84.2%; in assay [6] (setting [10]) it was 99.9%. Further, in assay [2], the Her2 level was 114% (inactive). In assay [6] (H69AR cells + 2 uM doxorubicin), the differential viability (reversal) is 15.6% (inactive). Also, the figures for the inhibition in assay [7] and in assay [8] were -4.4% (inactive) and 3.11% (inactive), respectively.
For `O=C(CSc1ncccn1)c1ccccc1Br`, the viability in assay [1] is 120%; in assay [3], 120% (inactive); in assay [4], 116% (inactive); in assay [5], 90.7% (inactive); in assay [6] (setting [9]), 94.9%; in assay [6] (setting [10]) it was 90.7%. Besides, the Her2 level in assay [2] is 93.5% (inactive). In addition, the differential viability (reversal) in assay [6] (H69AR cells + 2 uM doxorubicin) is -4.21% (inactive). For the same molecule, the inhibition in assay [7] was -6.32% (inactive); in assay [8], -1.64% (inactive).
Regarding `Cc1noc(C)c1S(=O)(=O)N1CCC(C(=O)N2CCN(Cc3ccc4c(c3)OCO4)CC2)CC1`, the viability in assay [1] is 94%; in assay [3], 94% (inactive); in assay [4], 99% (inactive); in assay [5], 91.9% (inactive); in assay [6] (setting [9]), 98.6%; in assay [6] (setting [10]), 91.9%. Besides, in assay [2], the Her2 level was 92.5% (inactive). In addition, in assay [6] (H69AR cells + 2 uM doxorubicin), the differential viability (reversal) is -6.75% (inactive). Besides, the inhibition in assay [7] is -1.45% (inactive); in assay [8], -0.63% (inactive).
Turning to `O=C1CN(C(=O)CN2CCCC2)C(c2ccccc2)c2cc(Br)ccc2N1` (stereo not given), the viability in assay [1] is 94%; in assay [3], 94% (inactive); in assay [4], 75.8% (inactive); in assay [5] it was 102% (inactive); in assay [6] (setting [9]), 97.2%; in assay [6] (setting [10]), 102%. For the same molecule, in assay [2], the Her2 level is 91% (inactive). In assay [6] (H69AR cells + 2 uM doxorubicin), the differential viability (reversal) is 4.63% (inactive). The inhibition is -4.67% (inactive) in assay [7] and 1.61% (inactive) in assay [8].
In the case of `CCOC(=O)c1c(N)sc(C(=O)N2CCOCC2)c1C`, the viability is 127% in assay [1]; 127% (inactive) in assay [3]; 103% (inactive) in assay [4]; 98.9% (inactive) in assay [5]; 97.6% in assay [6] (setting [9]); 98.9% in assay [6] (setting [10]). For the same molecule, the Her2 level in assay [2] was 115% (inactive). In assay [6] (H69AR cells + 2 uM doxorubicin), the differential viability (reversal) is 1.31% (inactive). Moreover, the values for the inhibition in assay [7] and in assay [8] were -7.07% (inactive) and -1.75% (inactive), respectively.
On to `O=S(=O)(Nc1ccccn1)c1ccc(Oc2ccccc2)cc1`, for which the viability in assay [1] was 88%; in assay [3], 88% (inactive); in assay [4], 87.8% (inactive); in assay [5], 98.8% (inactive); in assay [6] (setting [9]), 88.3%; in assay [6] (setting [10]), 98.8%. Also, the Her2 level in assay [2] is 87.5% (inactive). Also, the differential viability (reversal) in assay [6] (H69AR cells + 2 uM doxorubicin) is 10.5% (inactive). In addition, the inhibition in assay [7] is -2.57% (inactive); in assay [8], -1.11% (inactive).
Take `Cc1nnc(SCC(=O)N2CC(=O)Nc3ccccc32)n1-c1ccccc1`: the viability was 93% in assay [1]; 93% (inactive) in assay [3]; 102% (inactive) in assay [4]; 97% (inactive) in assay [5]; 94.3% in assay [6] (setting [9]); 97% in assay [6] (setting [10]). The Her2 level in assay [2] is 90% (inactive). In addition, the differential viability (reversal) in assay [6] (H69AR cells + 2 uM doxorubicin) is 2.75% (inactive). Moreover, the values for the inhibition in assay [7] and in assay [8] were -4.53% (inactive) and 4.84% (inactive), respectively.
Take `O=S(=O)(NC1CCCC1)c1ccccc1Cl`: the viability in assay [1] is 94.5%; in assay [3] it was 94.5% (inactive); in assay [4], 87.1% (inactive); in assay [5] it was 101% (inactive); in assay [6] (setting [9]), 98.4%; in assay [6] (setting [10]), 101%. The Her2 level in assay [2] is 97% (inactive). Besides, the differential viability (reversal) in assay [6] (H69AR cells + 2 uM doxorubicin) was 2.58% (inactive). Moreover, the inhibition in assay [7] is 2.73% (inactive); in assay [8] it was 6.39% (inactive).
Take `COc1c(Br)cc2c(C)c(C(=O)O)oc2c1Br`: the viability in assay [1] is 104%; in assay [3] it was 104% (inactive); in assay [4], 84.2% (inactive); in assay [5] it was 94.2% (inactive); in assay [6] (setting [9]) it was 89.3%; in assay [6] (setting [10]), 94.2%. In addition, the Her2 level in assay [2] is 102% (inactive). The differential viability (reversal) in assay [6] (H69AR cells + 2 uM doxorubicin) was 4.95% (inactive). In addition, the figures for the inhibition in assay [7] and in assay [8] were 1.82% (inactive) and -4.59% (inactive), respectively.
On to `O=C(O)C1CCCN1C(=O)Nc1ccc(F)cc1` (stereo not given), for which the viability was 87% in assay [1]; 87% (inactive) in assay [3]; 106% (inactive) in assay [4]; 93.6% (inactive) in assay [5]; 83.1% in assay [6] (setting [9]); 93.6% in assay [6] (setting [10]). Besides, the Her2 level in assay [2] was 90.5% (inactive). In addition, the differential viability (reversal) in assay [6] (H69AR cells + 2 uM doxorubicin) was 10.5% (inactive). Also, the inhibition is -4.73% (inactive) in assay [7] and -8.5% (inactive) in assay [8].
In the case of `O=c1sc(Nc2ccccc2)nc2ccsc12`, the viability in assay [1] was 96.5%; in assay [3], 96.5% (inactive); in assay [4] it was 60.4% (inactive); in assay [5] it was 75.9% (inactive); in assay [6] (setting [9]), 78%; in assay [6] (setting [10]), 75.9%. Besides, the Her2 level in assay [2] is 47% (active). Moreover, in assay [6] (H69AR cells + 2 uM doxorubicin), the differential viability (reversal) was -2.11% (inactive). The inhibition is -8.16% (inactive) in assay [7] and -3% (inactive) in assay [8].

The term viability denotes a read-out of living cells in per cent, often relative to untreated cells. As a reminder, the inhibition is the drop in the measured response relative to a control, in per cent.
